In ChEMBL document CHEMBL1137670, “First occurrence of an IMP metallo-beta-lactamase in Aeromonas caviae: IMP-19 in an isolate from France” (2007):
In brackets after ≈: the same amount, converted by molar mass.

Tests used:
Format in all cases: functional
Aeromonas caviae [1] = experiment: Antimicrobial activity against Aeromonas caviae A324R by disk diffusion method
Outline: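 Disk diffusion per CLSI criteria, read as inhibition zone diameter in mm.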

Escherichia coli [2] = experiment: Antimicrobial activity against Escherichia coli DH5alpha expressing pJDB2 containing Aeromonas caviae A324R metallo-beta-lactamase gene by broth dilution method
Outline: (§1)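 Beta-lactam MICs by standard broth dilution per CLSI criteria. Recombinant DH5alpha(pIP19) carries blaIMP-19 subcloned into pK18, selected on kanamycin 30 µg/ml plus ceftazidime 4 µg/ml. DH5alpha(pJDB2) carries the 35 kb native plasmid extracted by alkaline lysis.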

Aeromonas caviae [3] = experiment: Antimicrobial activity against Aeromonas caviae A324R expressing metallo-beta-lactamase IMP-19 by broth dilution method; outline: as §1
Escherichia coli [4] = experiment: Antimicrobial activity against Escherichia coli DH5alpha expressing pIP19 containing Aeromonas caviae A324R metallo-beta-lactamase blaIMP-19 gene by broth dilution method; outline: as §1
Escherichia coli [5] = experiment: Antimicrobial activity against Escherichia coli DH5alpha by broth dilution method; outline: as §1

Row | SMILES | diameter of the inhibition zone (DIZ) (Aeromonas caviae [1]) | MIC (Escherichia coli [2]) | MIC (Aeromonas caviae [3]) | MIC (Escherichia coli [4]) | MIC (Escherichia coli [5])
1 | C[C@H]1[C@H](NC(=O)/C(=N\OC(C)(C)C(=O)O)c2csc(N)n2)C(=O)N1S(=O)(=O)O [AZTREONAM] | 24 mm | 256 µg/mL (≈ 588 µM) | 512 µg/mL (≈ 1180 µM) | 256 µg/mL (≈ 588 µM) | –
2 | Cc1nnc(SCC2=C(C(=O)O)N3C(=O)[C@@H](NC(=O)Cn4cnnn4)[C@H]3SC2)s1 [CEFAZOLIN] | – | 256 µg/mL (≈ 563 µM) | 1020 µg/mL (≈ 2250 µM) | 256 µg/mL (≈ 563 µM) | ≤ 1 µg/mL
3 | CO[C@@]1(NC(=O)Cc2cccs2)C(=O)N2C(C(=O)O)=C(COC(N)=O)CS[C@@H]21 [CEFOXITIN] | – | 256 µg/mL (≈ 599 µM) | 512 µg/mL (≈ 1200 µM) | 512 µg/mL (≈ 1200 µM) | 2 µg/mL (≈ 4.68 µM)
4 | CC(C)(O/N=C(\C(=O)N[C@@H]1C(=O)N2C(C(=O)[O-])=C(C[n+]3ccccc3)CS[C@H]12)c1csc(N)n1)C(=O)O [CEFTAZIDIME] | – | 128 µg/mL (≈ 234 µM) | 1020 µg/mL (≈ 1870 µM) | 512 µg/mL (≈ 937 µM) | 4 µg/mL (≈ 7.32 µM)
5 | O=C(O)[C@H]1/C(=C/CO)O[C@@H]2CC(=O)N21 [CLAVULANIC ACID] | – | 4 µg/mL (≈ 20.1 µM) | 16 µg/mL (≈ 80.3 µM) | 8 µg/mL (≈ 40.2 µM) | 0.5 µg/mL (≈ 2.51 µM)
6 | C[C@@H](O)[C@H]1C(=O)N2C(C(=O)O)=C(SCCNC=N)C[C@H]12 [IMIPENEM ANHYDROUS] | 27 mm | 0.25 µg/mL (≈ 0.835 µM) | 8 µg/mL (≈ 26.7 µM) | 0.25 µg/mL (≈ 0.835 µM) | –
7 | C[C@@H](O)[C@H]1C(=O)N2C(C(=O)O)=C(S[C@@H]3CN[C@H](C(=O)N(C)C)C3)[C@H](C)[C@H]12 [MEROPENEM] | – | 256 µg/mL (≈ 668 µM) | 1020 µg/mL (≈ 2670 µM) | 512 µg/mL (≈ 1340 µM) | ≤ 1 µg/mL
8 | CCN1CCN(C(=O)N[C@@H](C(=O)N[C@@H]2C(=O)N3[C@@H]2SC(C)(C)[C@@H]3C(=O)O)c2ccccc2)C(=O)C1=O [PIPERACILLIN] | – | 8 µg/mL (≈ 15.5 µM) | 256 µg/mL (≈ 495 µM) | 2 µg/mL (≈ 3.86 µM) | 1 µg/mL (≈ 1.93 µM)
9 | C[C@]1(Cn2ccnn2)[C@H](C(=O)O)N2C(=O)C[C@H]2S1(=O)=O [TAZOBACTAM] | – | 0.5 µg/mL (≈ 1.67 µM) | 1 µg/mL (≈ 3.33 µM) | 0.5 µg/mL (≈ 1.67 µM) | ≤ 0.25 µg/mL
10 | CC1(C)S[C@@H]2[C@H](NC(=O)[C@H](C(=O)O)c3ccsc3)C(=O)N2[C@H]1C(=O)O [TICARCILLIN] | – | 512 µg/mL (≈ 1330 µM) | 2050 µg/mL (≈ 5330 µM) | 1020 µg/mL (≈ 2660 µM) | 4 µg/mL (≈ 10.4 µM)
